According to ChEMBL document CHEMBL4513216, “Probing the Open Global Health Chemical Diversity Library for Multistage-Active Starting Points for Next-Generation Antimalarials” (ACS Infect Dis, 2020):

Test: Toxicity liver stage against HepG2, at 10uM
Type: cell-based
Parameters: test concentration 10 uM, cell line HepG2-A16-CD81EGFP
Conditions: human, HepG2-A16-CD81EGFP cells; read-out: INHIBITION
Outline: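 Uninfected HepG2-A16-CD81EGFP cells, 3 × 10^3 per well, 1536-well, plated on prespotted compound at 10 μM final, parasite-free screening media added to match infected plates; puromycin 10 μM positive, DMSO 0.5% negative; run in parallel with 48 h PbLuc assay at 37 °C, 5% CO2; viability by CellTiter-Glo luminescence, normalized to controls.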

Point of comparison: CCCN1CCC(N(Cc2ncc(C)o2)C(C)=O)C1 (stereo unspecified), cytotoxicity at 10 µM -13.1%. Against it:
- CC(C)CCC(=O)N1CCN(C(=O)c2ccc(-n3cccn3)cc2)CC1 — higher, 4.28%
- Cc1ccccc1C(=O)Nc1ccc([C@H]2OCC(=O)N(C)[C@@H]2CO)cc1 — higher, 0.461%
- CCOC(=O)c1nc(COc2ccc(CC(N)=O)cc2)no1 — higher, -6.24%
- COc1ccc2nnc(CCC(=O)Nc3nc4c(s3)CCCC4)n2n1 — higher, -6.98%
- Cc1nnsc1C(=O)NCc1nn(C)c2c1COCC2 — higher, -0.543%
- CCOCC(=O)NCC(CC)(OC)c1ccccc1 (stereo unspecified) — higher, -0.478%
- CCn1cc2c(n1)C(COCC1CC1)CN(C(=O)c1ccsc1)C2 (stereo unspecified) — higher, 18.6%
- O=C(N1CCCC1)C12CC(CN1Cc1nccs1)C2 — higher, -11.5%
- CN1Cc2ccccc2CC2(CCN(c3ncc(F)cn3)CC2)C1=O — higher, 6.59%
- O=C(Cc1cccnc1)N1CCC2(CCN(C3CCOC3)CC2)C1 (stereo unspecified) — higher, 5.08%
- O=C1CCC2(CCCN(c3ncc(F)cn3)CC2)N1Cc1ccccc1 (stereo unspecified) — higher, 2.87%
- O=C(O)c1nnn(Cc2cccc(C(F)(F)F)c2)c1-c1ccccn1 — higher, 2.27%
- CSc1nc2cc(C)n(CC(=O)Nc3nccs3)c2c(=O)n1CC(C)C — higher, -12.6%
- CN(C)C(=O)NC[C@H]1OC[C@@H]2CCN(Cc3ccoc3)C[C@@H]21 — higher, 2.82%
- Cn1cccc1CN1CCC2(CCCN(C(=O)Cc3cccnc3)C2)C1 (stereo unspecified) — higher, 7.17%
- O=C(c1ccsc1)N1CC[C@H]2C[C@@H](c3nnc(C4CC4)o3)O[C@@H]2C1 — higher, -7.36%
- COc1ccc(OC)c(C(C)NC(=O)c2nn(C)c(C)c2Br)c1 (stereo unspecified) — higher, 5.38%
- COc1cccc([C@@]2(O)CC[C@@H]3CN(C(=O)c4cn(C)nc4C)C[C@@H]32)c1 — higher, 3.51%
- Oc1cc(C2CCCCN2CC2CC2)nc(-c2ccncc2)n1 (stereo unspecified) — higher, 9.77%
- Cc1cc(N2CCC(Cc3ccncc3)C2)ncn1 (stereo unspecified) — higher, 0.328%
- Cc1cc(N2CCC(Cc3cccnc3)C2)ncn1 (stereo unspecified) — higher, -2.15%
- CC1(c2cc[nH]n2)CCN(C(=O)c2ccc(Cl)cc2)CC1 — higher, 0.812%
- COCCN1CCC(c2ncc(C(=O)N3CCOCC3)c(C)n2)CC1 — higher, 1.36%
- c1cc(N2CCCCC2)ccc1-c1noc(CN2CCOCC2)n1 — higher, -1.59%
- O=C(CC1CCCC1)N1CCC(c2cc3ncccc3c(O)n2)CC1 — lower, -24.7%
- COc1ccccc1Oc1cncc(C2CCCN(C)C2)n1 (stereo unspecified) — higher, -3.8%
- CC(=O)N1CCCC(c2ccnc(N(C)C)n2)C1 (stereo unspecified) — lower, -16.2%
- Cc1cnc(N)c(C(=O)C2CCN(C(=O)c3cnc(C)nc3C)CC2)c1 — lower, -18%
- CC(=O)N1CCC(c2ccnc(Nc3cncnc3)n2)CC1 — lower, -33.2%
- c1cnc2[nH]c(C3CCCC3)c(CN3CCCCC3)c2c1 — lower, -26.9%
- CS(=O)(=O)N1CCCC(Cc2cncc(-c3ccccc3C(=O)O)n2)C1 (stereo unspecified) — higher, -6.41%
- Cc1cc(-c2cnn(CCNC(=O)CCn3cccn3)c2C2CC2)on1 — higher, -4.66%
- CCc1nccn1-c1cncc(C2CCCN2Cc2ccccn2)n1 (stereo unspecified) — higher, -3.47%
- O=C(Cc1c(F)cccc1Cl)NC1CCCCNC1=O (stereo unspecified) — higher, 1.91%
- c1ncn(CC2CCCN(CC3CCCCC3)C2)n1 (stereo unspecified) — higher, 4.61%
- CN(C)c1cc2c(nn1)CCN(C(=O)c1cc3c(s1)CCCC3)C2 — higher, -6.3%
- N#CC1(C(=O)N2CCC(Nc3cccnn3)CC2)CCCCC1 — higher, 2.87%
- CCOCCCC(=O)N1CCN(C(=O)Cc2cccc(OC)c2)CC1 — higher, -1.86%
- N#CCCNC(=O)CSc1cc(F)ccc1F — higher, -3.74%
- Cc1nc(NC(=O)C(C)N2CCN(c3cnccn3)CC2)sc1C (stereo unspecified) — higher, 4.75%
- CC(C)c1n[nH]c(C2CN(Cc3ccno3)CCO2)n1 (stereo unspecified) — higher, 5.49%
- CCOc1cc(CN(C)CC(C)(C)O)ccc1OC(F)F — higher, 2.31%
- Cc1ccc(OCC(=O)NCc2ccco2)nc1 — higher, -0.224%
- CC(C)COC1CCN(C(=O)c2cc3ccccc3c(=O)[nH]2)CC1 — higher, 9.05%
- COc1ccc(S(=O)(=O)NC(=O)c2c(C)noc2C(C)C)cc1OC — higher, -2.23%
- CCc1nnc2n1CCN(C(=O)c1ccc3[nH]nnc3c1)C2 — higher, -0.337%
- COc1ccccc1C(=O)NCCCN1CCCC1C(=O)N(C)C (stereo unspecified) — higher, -2.94%
- CCCC(=O)NCC(=O)NC1CC(C)(C)Cc2oc(C)cc21 (stereo unspecified) — higher, -4.32%
- Cc1nccn1CCCNC(=O)C1CCCCN1Cc1ccncc1 (stereo unspecified) — higher, -8.18%
- CCSc1ccc(NC(=O)NC(C)c2c(C)noc2C)cn1 (stereo unspecified) — higher, -3.69%
- CCC(CNC(=O)c1nc(=O)[nH][nH]1)Oc1cccc(C(F)(F)F)c1 (stereo unspecified) — higher, -6.25%
- CCN(CCc1nccs1)C(=O)c1ccco1 — higher, 15.4%
- CCOc1ccc(NC(=O)N(CCC#N)Cc2ccccn2)cc1F — higher, -6%
- O=C(c1ccc[nH]1)N1CCCC1c1nc(-c2ccccc2)n[nH]1 (stereo unspecified) — higher, 2.57%
- Cc1ccc(C2CSCCN2C(=O)c2cc(C(N)=O)cs2)o1 (stereo unspecified) — higher, 5.48%
- CC(C)c1nc(C2CCCN2c2ccnc(C3CCCC3)n2)no1 (stereo unspecified) — higher, 28.5%
- N#Cc1c(F)cccc1N1CCCC(C(=O)Nc2nccs2)C1 (stereo unspecified) — higher, 8.92%
- Cc1c(C(=O)NCCC(=O)N2CCOCC2)oc2c(C)cccc12 — higher, -1.96%
- Cc1ccc(OCC(=O)N(C)Cc2ccc(F)cc2)cn1 — higher, 7.88%
- NC(=O)CN1CCCN(C(=O)c2ccn(-c3ccccc3)n2)CC1 — higher, -1.61%
- O=C(Nc1ccnc(OC2CCOC2)c1)c1cc(F)ccc1F (stereo unspecified) — higher, 5.87%
- O=C(NCCCNC(=O)c1cccc(O)c1)NCc1ccccc1F — higher, -6.42%
- COCCCn1cnnc1CNC(=O)c1[nH]c2c(C)cc(C)cc2c1C — higher, 5.22%
- CN(Cc1ccsc1)C(=O)c1ccc(C2CCCO2)s1 (stereo unspecified) — higher, 7.9%
- CCc1cc(NCCc2cccnc2)n2nc(C)c(C)c2n1 — higher, 2.12%
- CCN1CCCC(C)(C(=O)NCc2nnnn2-c2ccccc2)C1 (stereo unspecified) — lower, -17.7%
- Cc1cccc(Cc2nc3c([nH]2)CCCNC3=O)c1 — higher, -12.9%
- CCCN1CCC(Cc2noc(-c3[nH]cnc3C)n2)CC1 — higher, 1.34%
- O=C(c1ccc(C2CCCN2)s1)N1CC=CC1 (stereo unspecified) — higher, 1.33%
- Cc1ccc(-c2nnc(CN3CCOCC(CO)C3)o2)n1C (stereo unspecified) — higher, -3.28%
- CCC(C(=O)NC1CCCCC1)n1cccc(OC)c1=O (stereo unspecified) — higher, -2.23%
- Cc1nc(CNC(=O)c2ccc3c(c2)nc(N2CCOCC2)n3C)cs1 — higher, -1.76%
- CCC(C(=O)N(C)C)n1ccc2ncccc2c1=O (stereo unspecified) — higher, 3.63%
- O=C(c1cnn2cc(CCO)cnc12)N1CCOC(C(F)(F)F)C1 (stereo unspecified) — higher, 3.24%
- Cc1nc(CN2CCCC(CCNS(C)(=O)=O)C2)c[nH]1 (stereo unspecified) — higher, -10.2%
- CCn1nc(C(C)C)cc1C(=O)NCCCOC — lower, -14.7%
- CC[C@@]1(O)CCN(C(=O)c2ccc(SC)cc2)C[C@H]1O — lower, -17.5%
- CCn1ncnc1C(C)NC(=O)C1CCN(C(C)C)CC1 (stereo unspecified) — higher, 18.5%
- Cc1nc(C2CCCN(C(=O)CO)C2)cc(N2CCOCC2)n1 (stereo unspecified) — higher, -12.9%
- Cc1cc(CN2CCN(C(=O)C(C)C)[C@@H]3CS(=O)(=O)C[C@@H]32)ccc1F — higher, 3.41%
- CNc1cccc(C2CCCN(C(C)=O)C2)n1 (stereo unspecified) — higher, -0.962%
- Cc1nc(O)c2nnn(C[C@H]3CCCN3C(=O)C(C)(C)C)c2n1 — higher, 3.25%
- COc1ncccc1NC(=O)N(CC(C)C)C1CC1 — higher, -0.874%
- Cc1ccc(C)c(CS(=O)(=O)CC(=O)NCCCOC(C)C)c1 — higher, -2.51%
- Cc1cc(C)n(CC2CCCN2C(=O)c2cncnc2C)n1 (stereo unspecified) — higher, -2.98%
- Cc1noc(C(C)N2CCN(Cc3nc(C)c(C)o3)CC2)n1 (stereo unspecified) — higher, 0.397%
- CC1CCN(Cc2ccc(CNC(=O)c3ccn(C)c(=O)c3)cc2)CC1 — higher, -2.94%
- Cn1ccc(C(=O)NCc2ccc(CN3CCCC3)cc2)cc1=O — lower, -13.5%
- CCc1nc2n(n1)CC(NCc1cnn(Cc3ccccc3)c1)CC2 (stereo unspecified) — higher, -10.4%
- Cc1ccc(-n2cc(C(=O)N3CCCC(n4cccn4)C3)nn2)cc1 (stereo unspecified) — lower, -20.3%
- O=C(NCCCn1ccnc1)NCC(c1ccco1)N1CCCC1 (stereo unspecified) — higher, -8.86%
- CCn1cnnc1CNC(=O)N1CCN(Cc2ccco2)CC1 — lower, -17.4%
- CCc1nc(CN2CCCC(NCc3nc(C)c(C)o3)C2)no1 (stereo unspecified) — higher, -12.1%
- O=C(CCc1nccs1)N1CCN(c2nccs2)CC1 — lower, -21.8%
- CC(C)c1nc(CN2CCOCC2)cs1 — higher, -7.49%
- CCc1nc(CN2CCCN(C(=O)C3CCOCC3)CC2)cs1 — higher, -8.11%
- O=C(O)c1csc(S(=O)(=O)Nc2cccc(OCC(F)(F)F)c2)c1 — the same, -13.1%
- O=C(CN1CCc2cncnc2C1)NCCOc1ccccc1 — higher, -6.78%
- Cc1ccc(CC(=O)N2CCCC(c3nc(C)cs3)C2)cn1 (stereo unspecified) — higher, -8.13%
- Cc1cc(NC(=O)CN2CCn3c(nnc3C3CC3)C2)n(C)n1 — lower, -14%
- c1nc(CN2CCC3(CC2)COCCN3CC2CC2)c[nH]1 — higher, -1.26%
- Cc1ccc(CNC(=O)CN2CCN(CC(O)c3ccco3)CC2)cc1 (stereo unspecified) — higher, 2.71%
- Cn1cc(C(=O)NC[C@@H]2OC[C@H]3CN(Cc4ccco4)CC[C@H]32)cn1 — lower, -13.4%
- Cc1ccc(N2CCO[C@H]3[C@H](OCC(=O)N4CCCC4)CC[C@@H]32)cc1 — higher, -1.03%
- O=C(c1ccncc1F)N1CC[C@@H]2CN(c3ncccn3)CCO[C@@H]2C1 — lower, -77.2%
- CN(Cc1ccco1)[C@@H]1CN(C(=O)c2cnccn2)C[C@@H]2CCCO[C@@H]21 — higher, 3.25%
- O=C(c1ccco1)N1CCCC2(CN(Cc3ccc(F)cc3)CCO2)C1 (stereo unspecified) — higher, 0.0288%
- c1cc(CN2C[C@@H]3OCCN(CC4CCCO4)[C@@H]3C2)ccn1 (stereo partly specified) — lower, -80.2%
- Cc1cc(N2CCN(C(=O)[C@@H]3C[C@H]4C=C[C@@H]3C4)CC2)cc(C)n1 — higher, -7.62%
- O=C(CN1C[C@H]2CC(OCc3ccccc3)C[C@H]2C1)N1CCOCC1 (stereo partly specified) — higher, -9.92%
